Laboratory results from publication PMC9948165 (ACS Omega, 2023).

Legend:
Assay type in all cases: cell-based, human
A549 cells = assay: MTT cytotoxicity assay, A549; conditions: read-out: IC50 A549 cells, 72 h
Summary of the method: (§1)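 Cells seeded at 5 × 10^3 per well in 96-well plates and left overnight: A549 and HCT116 in RPMI-1640, LO2 in DMEM. Medium replaced with test compound at 100, 50, 25, 12.5, 6.25, 3.125 or 1.5625 μM for 72 h; medium-only control. MTT (5 mg/mL) added for 4 h, formazan dissolved in DMSO, OD read at 490 nm; IC50 derived.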

HCT116 cells [1] = assay: MTT cytotoxicity assay, HCT116; conditions: for IC50: read-out: IC50 HCT116 cells, 72 h
Summary of the method: as §1

LO2 cells = assay: MTT cytotoxicity assay, LO2 normal hepatocytes; conditions: read-out: IC50 LO2 cells, 72 h, normal hepatocyte cell line
Summary of the method: as §1

HCT116 cells [2] = assay: Cell cycle analysis by flow cytometry; conditions: HCT116, 10 μM, 24 h
Summary of the method: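 HCT116 cells in log phase were seeded at 1 × 10^6 per well in six-well plates and grown 24 h at 37 °C. They were PBS-washed, given fresh medium with 10 μM test compound for 24 h, trypsinised and washed in cold PBS. Cells were fixed in 70% ethanol at −20 °C for 48 h, treated with RNase A at 37 °C for 30 min, then PI for 30 min at RT in the dark. Flow cytometry DNA content was model-fitted into cell-cycle phases.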

Compound | IC50 (A549 cells) [µM] | IC50 (HCT116 cells [1]) [µM] | IC50 (LO2 cells) [µM] | cell cycle blocking effect (HCT116 cells [2]) | cytotoxicity against HCT116 cells (HCT116 cells [1]; at 25 μM, 72 h) [%]
N.N.[Cl][Pt][Cl] [cisplatin, reference compound] | 7.5 ± 0.7 | 5.7 | 0.7 | mainly blocked the cell cycle in the S phase | –
Clc1ccc([O][Ga]([O]c2ccc(Cl)c3cccnc23)[O]c2ccc(Cl)c3cccnc23)c2ncccc12 [CP-3, [Ga(ClQL)3]] | 8.7 ± 0.8 | 2 ± 0.3 | 23.3 ± 5.3 | – | 91.98
c1cnc2c([O][Ga]([O]c3cccc4cccnc34)[O]c3cccc4cccnc34)cccc2c1 [CP-1, [Ga(HQL)3]] | 3.8 ± 1.1 | 1.2 ± 0.2 | 8 ± 1 | – | –
Cc1ccc2cccc([O][Ga]([O]c3cccc4ccc(C)nc34)[O]c3cccc4ccc(C)nc34)c2n1 [CP-2, [Ga(MQL)3]] | 6.1 ± 0.8 | 4.7 ± 0.7 | 3.3 ± 0.5 | – | –
O=C1[O][Pt]2([NH][C@@H]3CCCC[C@H]3[NH]2)[O]C1=O [oxaliplatin, reference compound] | 3.2 ± 0.2 | 8.3 ± 0.4 | 2.3 ± 0.3 | blocked it in the G1/S/G2 phase with comparable effects | –
